Source: ChEMBL document CHEMBL5252546, “Salutaxel, a Conjugate of Docetaxel and a Muramyl Dipeptide (MDP) Analogue, Acts as Multifunctional Prodrug That Inhibits Tumor Growth and Metastasis” (J Med Chem, 2018)
The source made the active and inactive calls. No cut-off for these calls is given here.

Tests used:
[1] = Tmax in mouse plasma implanted with mouse 4T1 cells at 10 mg/kg,iv measured upto 72 hrs; assay type: ADME, organism-based
[2] = Plasma protein binding in rat plasma incubated for 4 hrs; assay type: ADME, cell-free; settings: read-out: PPB (converted)
[3] = Drug excretion in rat feces at 4 mg/kg,iv measured upto 72 hrs; assay type: ADME, organism-based; settings: faeces, read-out: Drug excretion
[4] = Drug metabolism in rat feces assessed as metabolite docetaxel formation at 4 mg/kg,iv measured after 24 hrs; assay type: ADME, organism-based; settings: in vivo
[5] = Drug distribution in rat small intestine at 4 mg/kg,iv measured by 0.25 hrs; assay type: ADME, organism-based; settings: in vivo
Outline: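 Rats received 4 mg/kg iv. Parent drug and released docetaxel were assayed in tissues and plasma from the first sampling at 0.25 h to 24 h. The lower limit of quantitation was 200 ng/g.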

[6] = Drug concentration in plasma of Beagle dog assessed as docetaxel concentration at 1 to 4 mg/kg,iv measured upto 24 hrs; assay type: ADME, organism-based, Canis lupus familiaris; settings: in vivo, dose 1-4 mg/kg
Outline: (§1)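 Beagle dogs were given a single iv infusion at 1, 2 or 4 mg/kg. Plasma parent drug and released docetaxel were followed over time. Cmax, Tmax, AUC, MRT, t1/2, CL and Vss were reported by sex and for all dogs combined.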

[7] = Volume of distribution at steady state in female Beagle dog at 1 mg/kg,iv measured upto 24 hrs; assay type: ADME, organism-based, Canis lupus familiaris; settings: in vivo, read-out: Vdss
[8] = Volume of distribution at steady state in male rat at 8 mg/kg,iv measured upto 24 hrs; assay type: ADME, organism-based; settings: in vivo, read-out: Vdss
[9] = Volume of distribution at steady state in female rat at 4 mg/kg,iv measured upto 24 hrs; assay type: ADME, organism-based; settings: in vivo, read-out: Vdss
[10] = Volume of distribution at steady state in male rat at 2 mg/kg,iv measured upto 24 hrs; assay type: ADME, organism-based; settings: in vivo, read-out: Vdss
[11] = Clearance in female rat at 8 mg/kg,iv measured upto 24 hrs; assay type: ADME, organism-based; settings: in vivo
Outline: (§2)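 Rats were given a single iv injection at 2, 4 or 8 mg/kg. Plasma parent drug and released docetaxel were followed over time. Cmax, Tmax, AUC, MRT, t1/2, CL and Vss were reported for males, females and all animals combined.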

[12] = Clearance in female rat at 4 mg/kg,iv measured upto 24 hrs; assay type: ADME, organism-based; settings: in vivo; outline: as §2
[13] = Half life in Beagle dog at 4 mg/kg,iv measured upto 24 hrs; assay type: ADME, organism-based, Canis lupus familiaris; settings: in vivo
[14] = MRT (0 to infinity) in female Beagle dog at 2 mg/kg,iv measured upto 24 hrs; assay type: ADME, organism-based, Canis lupus familiaris; settings: in vivo
[15] = AUC (0-t) in male Beagle dog at 4 mg/kg,iv measured upto 24 hrs; assay type: ADME, organism-based, Canis lupus familiaris; set-up: dose 4 mg/kg, time < 24 hrs, route iv; settings: in vivo
Outline: (§3)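 Single iv dose: rats 2, 4 or 8 mg/kg by intravenous injection; Beagle dogs 1, 2 or 4 mg/kg by intravenous infusion. Plasma concentration–time data were analysed by sex and pooled. Reported parameters: Cmax, Tmax, AUC0−t, AUC0−∞, MRT0−∞, t1/2, CL, Vss, given as mean ± SD.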

[16] = AUC (0-t) in female Beagle dog at 2 mg/kg,iv measured upto 24 hrs; assay type: ADME, organism-based, Canis lupus familiaris; set-up: dose 2 mg/kg, time < 24 hrs, route iv; settings: in vivo; outline: as §3
[17] = Tmax in rat at 8 mg/kg,iv measured upto 24 hrs; assay type: ADME, organism-based; settings: in vivo
[18] = Cmax in female rat at 8 mg/kg,iv measured upto 24 hrs; assay type: ADME, organism-based; set-up: time < 24 hrs, dose 8 mg/kg, route iv; settings: in vivo; outline: as §2
[19] = Cmax in male Beagle dog at 1 mg/kg,iv measured upto 24 hrs; assay type: ADME, organism-based, Canis lupus familiaris; set-up: dose 1 mg/kg, time < 24 hrs, route iv; settings: in vivo; outline: as §1
[20] = Cmax in Beagle dog at 1 mg/kg,iv measured upto 24 hrs; assay type: ADME, organism-based, Canis lupus familiaris; set-up: dose 1 mg/kg, time < 24 hrs, route iv; settings: in vivo; outline: as §1
[21] = Cmax in female Beagle dog at 4 mg/kg,iv measured upto 24 hrs; assay type: ADME, organism-based, Canis lupus familiaris; set-up: time < 24 hrs, dose 4 mg/kg, route iv; settings: in vivo; outline: as §1
[22] = Toxicity in Beagle dog assessed as effect on respiratory frequency at 1 to 4 mg/kg,iv; assay type: organism-based, Canis lupus familiaris; settings: in vivo, dose 1-4 mg/kg
[23] = Toxicity in Beagle dog assessed as decrease in body temperature at 1 to 4 mg/kg,iv measured after 1 to 4 hrs; assay type: organism-based, Canis lupus familiaris; settings: in vivo, dose lower 1 mg/kg, time lower 1 hrs, dose upper 4 mg/kg, time upper 4 hrs
[24] = Stability in dog hepatocyte assessed as compound remaining at 3 uM incubated upto 120 mins; assay type: ADME, cell-based, Canis lupus familiaris; settings: hepatocytes, 2 h
[25] = Stability in rat hepatocyte assessed as compound remaining at 3 uM incubated upto 120 mins; assay type: ADME, cell-based; settings: hepatocytes, 2 h
MDA-MB-468 = experiment: Antiproliferative activity against human MDA-MB-468 cells assessed inhibition of cell growth incubated for 72 hrs by SRB assay; assay type: functional, cell-based; settings: MDA-MB-468, 72 h
KM12 = experiment: Antiproliferative activity against human KM12 cells assessed inhibition of cell growth incubated for 72 hrs by SRB assay; assay type: functional, cell-based; settings: KM12, 72 h
4T1 [26] = experiment: Antitumor activity against mouse 4T1 cells implanted in BALB/c mouse assessed as decrease in spleen MDSC cells at 10 mg/kg,iv measured after 28 days (reference value: 38%); assay type: functional; set-up: scale not given: the % may be the effect or the level left; settings: time 28 day
4T1 [27] = experiment: Antitumor activity against mouse 4T1 cells xenografted with BALB/c mouse assessed as reduction lung metastatic nodules at 5.7 mg/kg,iv in presence of compound 6 administrated once per week for 4 weeks; assay type: functional, organism-based
Outline: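 4T1 cells injected into mammary fat pads of BALB/c mice. Dosing iv once per week for 4 weeks, saline vehicle; single-agent arms were given alone or with the peptide component (5b or 6). Endpoints were body weight, tumour volume, tumour weight, lung metastatic nodule count and lung metastasis score. Mean ± SEM, n = 10; ANOVA and Student's t test.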

[28] = Toxicity in BALB/c mouse injected with mouse 4T1 cells assessed as body weight loss at 5.7 mg/kg,iv in presence of compound 6 administrated once per week for 4 weeks; assay type: organism-based; settings: in vivo, 672 h
4T1 [29] = experiment: Antitumor activity against mouse 4T1 cells implanted in BALB/c mouse assessed as decrease in spleen MDSC cells at 5.7 mg/kg,iv administrated in presence of compound 5b measured after 28 days (reference value: 38%); assay type: functional; set-up: scale not given: the % may be the effect or the level left; settings: time 28 day
Outline: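 Splenocytes taken from 4T1 fat-pad tumor-bearing BALB/c mice after 28 days of tumor growth with weekly iv dosing. Cells stained with anti-CD11b PE and anti-Gr-1 FITC, and the Gr-1+CD11b+ percentage scored by flow cytometry. Eight mice per treated group, five naive. Mean ± SEM.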

4T1 [30] = experiment: Antitumor activity against mouse 4T1 cells implanted in BALB/c mouse assessed as decrease in spleen MMP2 expression level at 5.7 mg/kg,iv administrated once per week for 4 weeks in presence of MDA-205 by western blot assay; assay type: functional, organism-based
Outline: (§4)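 4T1 cells injected into mammary fat pads of BALB/c mice. Saline vehicle or test article given iv once weekly for 4 weeks. Spleen, lung and tumor lysates immunoblotted for MMP2/MMP9 with β-actin as loading control. Bands averaged over five mice per group, representative of two independent experiments.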

4T1 [31] = experiment: Antitumor activity against mouse 4T1 cells implanted in BALB/c mouse assessed as decrease in tumor MMP2 expression level at 5.7 mg/kg,iv administrated once per week for 4 weeks by western blot assay; assay type: functional, organism-based; outline: as §4
4T1 [32] = experiment: Antitumor activity against mouse 4T1 cells implanted in BALB/c mouse assessed as decrease in lung injury at 5.7 mg/kg,iv administrated once per week for 4 weeks in presence of MDA-205 by H and E staining based assay; assay type: functional, organism-based
Outline: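 BALB/c mice bearing orthotopic mammary fat pad 4T1 tumors, dosed iv weekly for 4 weeks with saline vehicle as control. Lung sections stained with hematoxylin and eosin and examined by light microscopy at 40× for metastasis, inflammatory infiltration and alveolar wall thickening.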

in vivo = settings: mouse, tumor, iv, 5.7 mg/kg

With CC(=O)O[C@@]12CO[C@@H]1C[C@H](O)[C@@]1(C)C(=O)[C@H](O)C3=C(C)[C@@H](OC(=O)[C@H](OC(=O)CCC(=O)NCCCC[C@H](NC(=O)CC[C@@H](NC(=O)[C@H](C)NC(=O)/C=C/c4ccc(F)cc4Cl)C(N)=O)C(=O)O)[C@@H](NC(=O)OC(C)(C)C)c4ccccc4)C[C@@](O)([C@@H](OC(=O)c4ccccc4)[C@H]21)C3(C)C the Tmax [1] was 1.8 min, the fraction unbound at 4 h [2] was 0.007 and the dose excreted at 72 h [3] was 69.9%. For the same compound, the Drug metabolism [4] was “Metabolite_Detected”, the Drug uptake [5] was “Active” and the Drug uptake [6] was 0.23%. The Vd [7] was 0.204 L/kg, the Vd [8] was 0.096 L/kg and the Vd [9] was 0.08 L/kg. The Vd [10] was 0.076 L/kg, the clearance [11] was 3.39 mL/min/kg and the clearance [12] was 5.13 mL/min/kg. For the same compound, the half-life [13] was 35.5 min, the MRT inf [14] was 15.2 min and the AUC(0-t) at 24 h [15] was 15200 ng·h/mL. For the same compound, the AUC(0-t) at 24 h [16] was 6970 ng·h/mL, the Tmax [17] was 4.98 min and the Cmax [18] was 62500 ng/mL. For the same compound, the Cmax [19] was 3740 ng/mL, the Cmax [20] was 3880 ng/mL and the Cmax [21] was 30800 ng/mL. For the same compound, the Activity [22] was “Non-Toxic”, the Activity [23] was “Non-Toxic” and the Stability [24] was “Stable”. The Stability [25] was “Stable”, the IC50 (MDA-MB-468) was 16.3 nM and the IC50 (KM12) was 16.3 nM. For the same compound, the Activity (4T1 [26]) was 20.2%.

For CC(=O)O[C@@]12CO[C@@H]1C[C@H](O)[C@@]1(C)C(=O)[C@H](O)C3=C(C)[C@@H](OC(=O)[C@H](O)[C@@H](NC(=O)OC(C)(C)C)c4ccccc4)C[C@@](O)([C@@H](OC(=O)c4ccccc4)[C@H]21)C3(C)C [DOCETAXEL ANHYDROUS], the Activity (4T1 [27]) was “inactive”, the Activity [28] was “Non-Toxic” and the Activity (4T1 [29]) was 32.1%. The Activity (4T1 [30]) was “inactive”, the Activity (4T1 [31]) was “inactive” and the Activity (4T1 [32]) was “Active”. The AUC(0-t) at 72 h (in vivo) was 27 µM·h.
